Screening data deposited in PubChem BioAssay by several laboratories.
ASAP1 GAP inh: inhibitors of human ASAP1 ArfGAP activity, primary screen, biochemical, fluorescence polarization; Arf-GAP with SH3 domain, ANK repeat and PH domain-containing protein 1 (Homo sapiens), …; ASAP1-stimulated ARF1 GTP hydrolysis, GDP FP detection; inhibition, % at 16.5 µM; 360,000 tested, 0.19% active; AID 624377, 2012; in the data active = inhibition above about 25%;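 also: 0% = vehicle with enzyme and substrate and 100% = no enzyme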
Target sequence (Q9ULH1 325-724 limits assumed): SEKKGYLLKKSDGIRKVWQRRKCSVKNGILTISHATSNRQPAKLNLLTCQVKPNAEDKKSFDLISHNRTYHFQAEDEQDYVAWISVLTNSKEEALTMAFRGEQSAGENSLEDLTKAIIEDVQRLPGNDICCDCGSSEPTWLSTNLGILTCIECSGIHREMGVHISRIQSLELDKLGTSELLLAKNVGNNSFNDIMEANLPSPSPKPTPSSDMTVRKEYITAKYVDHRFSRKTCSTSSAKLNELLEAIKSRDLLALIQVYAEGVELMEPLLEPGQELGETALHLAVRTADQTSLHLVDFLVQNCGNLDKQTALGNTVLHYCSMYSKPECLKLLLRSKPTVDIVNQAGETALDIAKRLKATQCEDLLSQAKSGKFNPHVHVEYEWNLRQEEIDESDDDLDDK
ARFGAP1 inhibitor: inhibitors of rat ARFGAP1 GAP activity, primary screen, biochemical, fluorescence polarization, GDP tracer; Arfgap1-stimulated ARF1 GTP hydrolysis, GDP FP detection; inhibition, % at 16.5 µM; 360,000 tested, 0.26% active; AID 651572, 2012;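 active = inhibition above a per-plate limit, mean inhibition of low control wells plus 3 SD, cut at about 25% in these data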;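 also: 0% = DMSO wells with enzyme and 100% = wells lacking Arfgap1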
Target sequence (Q62848 1-136 limits assumed): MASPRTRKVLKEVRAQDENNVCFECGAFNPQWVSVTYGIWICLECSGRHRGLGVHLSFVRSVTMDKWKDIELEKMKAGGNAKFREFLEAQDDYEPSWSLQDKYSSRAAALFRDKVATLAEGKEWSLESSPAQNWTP
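system = rat Arfgap1 catalytic domain, aa 1-136 | technique = FP, GDP Alexa 633 tracer displaced from anti-GDP antibody, 620/688 nm | compound = one concentration, 16.5 µM, DMSO 1.26% | medium = HEPES-based buffer, pH 7.5 | timing = compound-enzyme preincubation 20 min, reaction 120 min, detection 60 min, 25 °C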
Mot1-301 SUMO: yeast Mot1-301 growth rescue at high temperature, primary screen, SUMOylation pathway inhibitor project, S. cerevisiae, ATP luminescence, 38.5C. 320,000 tested, 1% active. growth rescue, % at 18.8 µM. S. cerevisiae Mot1-301 growth rescue; percent above DMSO median, 100 means doubled;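 active = every valid replicate shows activation above 250% relative to neutral control wells; inactive = the rest, any valid replicate at or below 250%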;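 also: OY570 slx delta 5 strain wells were the positive control but not used for scaling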
Statin myotox sup: suppressors of statin myotoxicity in C2C12 myotubes, primary screen, cell-based, single point, plate reader. C2C12 myotubes + simvastatin, ATP luminescence, 48 h; scaled: DMSO 0, geranylgeraniol control 100. 330,000 tested, 0.78% active. rescue of ATP level, % at 7.49 µM;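 active = mean ATP rescue above about 67%, or every replicate alone reaching that limit, limit read from the data, passing the limit was not always enough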;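 also: myotubes were challenged with 10 µM simvastatin during compound exposure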
A3A deaminase: APOBEC3A ssDNA deaminase inhibitors, primary screen, selectivity assay for APOBEC3G inhibitor project, biochemical, FAM/TAMRA oligo cleavage fluorescence. recombinant A3A, FAM/TAMRA ssDNA deamination fluorescence. 330,000 tested, 0.41% active. AID 493011, 2011. DNA dC->dU-editing enzyme APOBEC-3A (Homo sapiens), P31941. inhibition, % at 20 µM;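 active = at least 40% inhibition at 20 µM here, with at most 30% in a related deaminase screen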;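 also: plate controls were A3A with DMSO for no effect and wells lacking A3A enzyme for full effect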
APOBEC3G inh: APOBEC3G DNA deaminase inhibitors, primary screen, biochemical, fluorescence, single-stranded DNA substrate, uHTS. recombinant A3G, ssDNA deamination FAM/TAMRA fluorescence. inhibition, % at 20 µM. DNA dC->dU-editing enzyme APOBEC-3G (Homo sapiens), Q9HC16. 330,000 tested, 0.28% active. AID 493012, 2011;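 active = inhibition of at least 40% at 20 µM, with no more than 30% in the related APOBEC3A deaminase screen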;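 also: plate controls were DMSO wells with A3G for no effect and wells lacking A3G enzyme for full effect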
Mot1 SUMO dose: growth restoration of Mot1-301 yeast on galactose, dose response, SUMO pathway inhibitor project, whole organism, S. cerevisiae, ATP luminescence, cherry-picked samples. shares compounds with Mot1-301 SUMO. S. cerevisiae Mot1-301 galactose growth, 24 h; -100 = growth of slx-deleted rescue strain. growth activity, percent, % at 42 µM. 2,300 tested, under 10 active;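 active = Signal drops as the depositor expects, and the fitted half-maximal dose is no more than ten times the top valid tested dose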;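 also: more negative values mean stronger growth rescue toward the control strain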
* = called active by the depositor. This is a sample that favours compounds with a hit; in the whole collection about 2.1% have one here.

Screening CSc1nc2c(c(=O)[nH]c(=O)n2C)n1Cc1ccccc1Cl returned ASAP1 GAP inh -3, ARFGAP1 inhibitor 4, Mot1-301 SUMO 0, Statin myotox sup 10, A3A deaminase -4 and APOBEC3G inh -7.
`COc1ccccc1-c1cnc2c(c1)C(=O)N([C@@H](C)CO)C[C@@H](C)[C@H](CN(C)Cc1ccncc1)O2` gave Statin myotox sup 24.
For COC(=O)C1(Cc2cc(-c3ccccc3)no2)CCN(C(=O)OC(C)(C)C)CC1 the results were ASAP1 GAP inh 2, ARFGAP1 inhibitor 14, Mot1-301 SUMO active, Statin myotox sup -4, A3A deaminase 2, APOBEC3G inh -1 and Mot1 SUMO dose 0.
`CC(C)NC(=O)N(C)C[C@@H]1Oc2ncc(-c3ccccc3F)cc2C(=O)N([C@@H](C)CO)C[C@H]1C` gave Statin myotox sup 20.
For CCN1CCN(c2ccc(S(=O)(=O)N3CCOCC3)cc2NC(=O)c2ccc(C)c(C)c2)CC1 the results were ASAP1 GAP inh 3, ARFGAP1 inhibitor 5, Statin myotox sup 18, A3A deaminase 24 and APOBEC3G inh -6.
O=C(Nc1ccc(S(=O)(=O)NC2=NCCCCC2)cc1)c1ccc(C(F)(F)F)cc1 was read as Mot1-301 SUMO 451*, A3A deaminase -6, APOBEC3G inh -2 and Mot1 SUMO dose -1.
For COc1ccc(CN2C[C@H](O)COC[C@H]3O[C@H](CC(=O)NCc4ccccc4Cl)CC[C@@H]32)cc1 the results were Statin myotox sup 37.
`CC1=C(C#N)S(=O)(=O)C(C#N)C(c2ccccc2)C1` (centres undefined) gave ASAP1 GAP inh -5, ARFGAP1 inhibitor 1, Mot1-301 SUMO 502*, A3A deaminase -3, APOBEC3G inh -6 and Mot1 SUMO dose -1.
`c1ccc(C(c2ccccc2)N2CCN(C(c3ccccn3)c3nnnn3C3CCCC3)CC2)cc1` (centres undefined) gave Mot1-301 SUMO active, A3A deaminase 6, APOBEC3G inh -10 and Mot1 SUMO dose 0.
COc1cc(OC)c(C(=O)N2CCN(c3ccccn3)CC2)cc1OC was read as ASAP1 GAP inh -6, ARFGAP1 inhibitor 10, Mot1-301 SUMO 798*, Statin myotox sup -4, A3A deaminase -3, APOBEC3G inh -5 and Mot1 SUMO dose 0.
COc1ccc(-c2ccc3c(c2)O[C@@H](CN(C)Cc2ccccc2C(=O)O)[C@@H](C)CN([C@H](C)CO)S3(=O)=O)cc1 was read as Statin myotox sup 6.
`CC(C)c1cccc(OCCCCN(C)C)c1` gave ASAP1 GAP inh 5, ARFGAP1 inhibitor 4, Mot1-301 SUMO 568*, A3A deaminase -2, APOBEC3G inh -5 and Mot1 SUMO dose 0.
Screening CC(C)CC#Cc1ccc2c(c1)O[C@@H](CN(C)C(=O)C1CC1)[C@H](C)CN([C@@H](C)CO)S2(=O)=O returned Statin myotox sup -48.
COc1ccccc1CNC(=O)C[C@H]1CC[C@H]2[C@@H](COC[C@H](O)CN2C(=O)Nc2ccc(C(F)(F)F)cc2)O1 was read as Statin myotox sup -66.
For N#C/C(=C\c1cc([N+](=O)[O-])c(N2CCOCC2)cc1N1CCOCC1)c1nc2ccccc2[nH]1 the results were ASAP1 GAP inh -8, ARFGAP1 inhibitor -14, Mot1-301 SUMO 361*, Statin myotox sup -1, A3A deaminase 1, APOBEC3G inh -3 and Mot1 SUMO dose 1.
For Cc1ccc(S(=O)(=O)N[C@H]2CC[C@@H](CCNC(=O)CN3CCOCC3)O[C@H]2CO)cc1 the results were Statin myotox sup -10.
For O=[N+]([O-])c1nn(-c2ccc(Cl)cc2)n(O)c1=NCc1ccccc1Cl the results were ASAP1 GAP inh 16, ARFGAP1 inhibitor -4, Mot1-301 SUMO active, Statin myotox sup 0, A3A deaminase 2, APOBEC3G inh -3 and Mot1 SUMO dose -1.
`COc1cc2c(cc1OC)C(c1ccc(SC)cc1)CC(=O)N2` (centres undefined) gave ASAP1 GAP inh 0, ARFGAP1 inhibitor -2, Mot1-301 SUMO 666*, Statin myotox sup 10, A3A deaminase -3, APOBEC3G inh -1 and Mot1 SUMO dose -1.
`Cc1ccnc(SCC(=O)Nc2cc(C)on2)n1` gave ASAP1 GAP inh -3, ARFGAP1 inhibitor -14, Mot1-301 SUMO -2, A3A deaminase 4 and APOBEC3G inh -3.
`CCOC(=O)c1sc(NC(=O)CSc2nc(C)cc(-c3ccccc3)n2)c(C#N)c1C` gave ASAP1 GAP inh -2, ARFGAP1 inhibitor 3, Mot1-301 SUMO -16, Statin myotox sup 0, A3A deaminase 5 and APOBEC3G inh 20.
For COc1ccccc1CC(=O)N1CCN(S(=O)(=O)c2ccccc2)CC1 the results were ASAP1 GAP inh -8, ARFGAP1 inhibitor -1, Mot1-301 SUMO 383*, Statin myotox sup 4, A3A deaminase -2, APOBEC3G inh -8 and Mot1 SUMO dose 0.
O=C(CSc1nnc(CNC(=O)c2ccccc2F)o1)NCCc1ccccc1 was read as ASAP1 GAP inh -4, ARFGAP1 inhibitor -4, Mot1-301 SUMO active, A3A deaminase 0, APOBEC3G inh -6 and Mot1 SUMO dose 1.
`Fc1cccc(NC(=S)N2CCn3cccc3C2c2cccnc2)c1` (centres undefined) gave ASAP1 GAP inh 7, ARFGAP1 inhibitor 8, Mot1-301 SUMO 497*, Statin myotox sup 9, A3A deaminase -5, APOBEC3G inh -6 and Mot1 SUMO dose 0.
For CO[C@H]1CN(C)C(=O)c2cc(NC(C)=O)ccc2OC[C@H](C)N(CCC(F)(F)F)C[C@@H]1C the results were Statin myotox sup -12.
`CCOC(=O)CS(=O)(=O)c1ccc2ccccc2c1` gave ASAP1 GAP inh -9, ARFGAP1 inhibitor 5, Mot1-301 SUMO 955*, Statin myotox sup 10, A3A deaminase 1, APOBEC3G inh -3 and Mot1 SUMO dose 2.
